High-throughput results deposited in PubChem by several laboratories.
Shown are actives, neighbours in structure and some others; about 2.9% of the full set was active somewhere.
Hck-Nef inh = inhibitors of Nef-activated human Hck kinase, primary screen, biochemical, Z-Lyte FRET, 384-well, Hck-YEEI | Tyrosine-protein kinase HCK (Homo sapiens), P08631 | Recombinant Hck-YEEI plus Nef, Z-Lyte FRET kinase assay | inhibition, % at 20 µM | 0.68% of 220,000 active | AID 463187, 2010;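 active means Hck-Nef kinase inhibition above about 50%, limit read from the data; inactive means inhibition below that limit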;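 further: 0% = DMSO with Hck plus Nef and 100% = Hck alone without Nef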
Target sequence (P08631 whole entry, looked up): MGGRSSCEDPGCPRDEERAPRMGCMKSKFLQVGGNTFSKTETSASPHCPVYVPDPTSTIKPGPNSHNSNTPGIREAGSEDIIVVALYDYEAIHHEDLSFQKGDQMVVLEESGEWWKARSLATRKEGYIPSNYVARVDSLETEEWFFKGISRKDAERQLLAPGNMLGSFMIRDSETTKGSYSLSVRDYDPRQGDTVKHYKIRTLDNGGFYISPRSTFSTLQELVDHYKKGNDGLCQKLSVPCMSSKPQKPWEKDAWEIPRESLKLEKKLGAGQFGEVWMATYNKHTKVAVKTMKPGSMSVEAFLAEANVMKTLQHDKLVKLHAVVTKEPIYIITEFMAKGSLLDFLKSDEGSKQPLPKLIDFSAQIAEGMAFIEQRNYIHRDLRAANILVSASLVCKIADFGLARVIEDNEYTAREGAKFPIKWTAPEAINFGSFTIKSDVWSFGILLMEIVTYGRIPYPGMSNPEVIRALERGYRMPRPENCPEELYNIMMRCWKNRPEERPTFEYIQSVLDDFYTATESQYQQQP
RBBP9 inhibitor = human RBBP9 inhibitors, primary screen, biochemical, fluorescence polarization, FP-Rh probe, HTS; inhibition, % at 7.94 µM; Serine hydrolase RBBP9 (Homo sapiens), O75884; 0.2% of 220,000 active; recombinant RBBP9; AID 1515, 2009;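 active means inhibition above the campaign mean of all tested compounds plus 3 SD, cut at about 14% in these data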;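 further: plate controls were DMSO wells with RBBP9 for no effect and wells lacking RBBP9 protein for full effect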
Target sequence (O75884 whole entry, looked up): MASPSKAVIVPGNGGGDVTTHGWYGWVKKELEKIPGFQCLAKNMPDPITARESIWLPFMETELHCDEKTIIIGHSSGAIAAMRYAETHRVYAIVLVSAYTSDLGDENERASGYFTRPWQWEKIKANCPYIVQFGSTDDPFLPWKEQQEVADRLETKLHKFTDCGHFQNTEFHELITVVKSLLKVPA
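System: RBBP9 protein / Quantity: 2.5 µM RBBP9 dispensing solution, before mixing / Also added: Serine-hydrolase probe FP-Rh, 375 nM pre-mixing / Dosing: 7.94 µM single dose, 0.794% DMSO / Timing: enzyme-compound preincubation 30 min, then probe labeling 45 min, 25 °C / Signal: FP readout at 525/598 nm / Controls: DMSO-treated enzyme wells and wells lacking RBBP9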
PfM18AAP inh = PfM18AAP inhibitors, malaria aminopeptidase, primary screen, biochemical, QFRET, recombinant enzyme; 1.2% of 290,000 active; inhibition, % at 7.35 µM; H-Glu-NHMec fluorogenic cleavage; M18 aspartyl aminopeptidase (Plasmodium falciparum 3D7);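 active means inhibition above the campaign mean inhibition over all tested compounds plus 3 SD, cut at about 28% in these data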;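 further: 0% = plate median of test compound wells and 100% = 2 mM ZnCl2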
RanGTP-Imp inh = inhibitors of RanGTP-importin-beta interaction, primary screen, biochemical, FRET, CFP-Ran, YFP-importin-beta, homogeneous. Ran GTPase (GTP-bound) - importin-beta complex. cell-free CFP-Ran/YFP-importin-beta FRET ratio. inhibition, % (no concentration beside the values). 1.1% of 300,000 active;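 active means more than half of the replicate wells show a fall in the fluorescence ratio signal beyond about 16%, limit read from the data, passing the limit was not always enough; inconclusive means exactly half of the replicate wells pass the set limit; inactive means fewer than half of replicates pass the limit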;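 further: 0% = DMSO wells and 100% = Ran loaded with GDP instead of GTP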
Runt-SMMHC FRET = inhibitors of RUNX1 Runt–CBFb-SMMHC binding, primary screen, biochemical, FRET, Cerulean-Runt, Venus-CBFb-SMMHC, uHTS | 0.74% of 220,000 active | Runt-related transcription factor 1 (Homo sapiens) + Core-binding factor subunit beta … | inhibition, % at 20 µM | Cerulean-Runt/Venus-CBFb-SMMHC FRET ratio 530/480, 1 h;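 active means mean inhibition across duplicate retests at 20 µM reaching about 50%, limit read from the data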;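 further: 0% = DMSO wells and 100% = wells with excess untagged CBFb-SMMHC; inhibitors lower the FRET ratio by blocking Runt binding to CBFb-SMMHC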
Runt-CBFb FRET = inhibitors of RUNX1 Runt–CBFb binding, primary screen, biochemical, FRET, Cerulean-Runt, Venus-CBFb, uHTS; Runt-related transcription factor 1 (Homo sapiens) + Core-binding factor subunit beta …; Cerulean-Runt/Venus-CBFb FRET ratio 530/480, 1 h; inhibition, % at 20 µM; 0.46% of 220,000 active; AID 1496, 2009;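 active means inhibition over about 50% at 20 µM in the single-dose screen, limit read from the data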;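 further: 0% = DMSO wells and 100% = excess unlabeled CBFb competitor control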
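Assay system: Cerulean-tagged RUNX1 Runt domain (FRET donor) fusion protein / Amount: 100 nM each of Venus-CBFb and Cerulean-Runt domain / Medium: Tris buffer pH 7.5 with salts and BSA / Also added: Venus-CBFb 100 nM / Schedule: 1 h complex formation plus 1 h compound treatment, room temperature / Signal: FRET fluorescence / Read-out: loss of energy transfer signal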
Hck Nef conf = retest of Hck:Nef kinase inhibitor hits, confirmation, biochemical, Z-Lyte FRET, 384-well, p-Tyr peptide counterscreen | Recombinant Hck-YEEI:Nef, Z-Lyte FRET kinase assay | AID 463188, 2010 | calls only at 10 µM | shares compounds with Hck-Nef inh | 28% of 1,300 active;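 active means average inhibition of at least 50%, with Z-scores no higher than 3 in both the phospho-tyrosine peptide and fluorescence counterscreens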
An asterisk follows results filed as active; i = inactive; ? = inconclusive; / = no result shown; + = active, no number.

SMILES	Hck-Nef inh	RBBP9 inhibitor	PfM18AAP inh	RanGTP-Imp inh	Runt-SMMHC FRET	Runt-CBFb FRET	Hck Nef conf
CC(C)c1cc(C(C)C)c(S(=O)(=O)N2CCNCC2)c(C(C)C)c1	/	/	/	0	/	/	/
CCOc1cc(/C=C2\SC(=O)N=C2N)ccc1O	6	-2	7	-5	-30	-16	/
CC1CN(C(=O)CCNC(=O)c2ccc(Br)cc2)CC(C)O1 (stereo unspecified)	/	/	/	-1	/	/	/
Cc1ccc(CNC(=O)c2ccc3c(=O)n(CC4CCCO4)c(=S)[nH]c3c2)cc1 (stereo unspecified)	20	0	2	-2	-4	2	/
O=C(O)COc1ccccc1/C=N/Nc1ccc(S(=O)(=O)Nc2ccc(Cl)cc2)cc1[N+](=O)[O-]	104*	2	-2	0	-17	-11	i
CCN(CCO)c1ncnc2c1sc1nc(C(C)C)c3c(c12)CC(C)(C)OC3	0	-6	3	-1	-9	-2	/
CCOP(=O)(O)c1ccccc1OCCOCCOc1ccccc1P(=O)(O)OCC	94*	1	-4	-1	-1	0	i
N#Cc1ccc(Cl)cc1NC(=O)CSc1nc2nc(-c3cccs3)cc(C(F)(F)F)c2c(=O)[nH]1	67*	-19	-12	4	2	-2	i
Nc1nn2c(C(F)(F)F)cc(=O)[nH]c2c1N=Nc1cccc(F)c1	21	-4	-5	-8	-6	-2	/
O=C1/C(=C\c2ccco2)SC(=S)N1C1CCS(=O)(=O)C1 (stereo unspecified)	69*	8	29*	-2	-2	30	i
CCN(CC)c1ccc(NC(=O)Cn2c(C(C)NC(=O)c3ccc(C)cc3)nc3ccccc32)cc1 (stereo unspecified)	83*	7	7	0	3	4	+
NS(=O)(=O)c1ccc(N/N=C/c2ccc(O)cc2O)c([N+](=O)[O-])c1	93*	2	14	?	0	-1	+
N#Cc1ccccc1Sc1ccccc1C(=O)NCC(c1ccco1)N1CCCC1 (stereo unspecified)	/	/	/	6	/	/	/
CC(C)CC(=O)N1CCC(N(CCc2ccccc2)Cc2ccccc2)CC1	/	/	3	3	/	/	/
O=C(NC(=S)Nc1ccc(Cc2ccncc2)cc1)c1ccc(F)cc1	68*	0	4	2	-2	-2	i
Cc1ccsc1C(=O)N1CCN(S(=O)(=O)c2cccc(F)c2)CC1	/	/	/	-2	/	/	/
COc1ccccc1NC(=O)C(C)OC(=O)CCC1CCCCC1 (stereo unspecified)	/	/	-1	-2	/	/	/
COc1ccc(-c2nc(-c3ccc(O)cc3O)cs2)cc1OC	61*	-4	7	-2	-4	-1	+
COC(=O)c1ccccc1NC(=O)c1ccccc1OC	2	-2	1	3	0	-2	/
CCn1c(SCC(=O)NCCc2ccccc2)nc2sc3c(c2c1=O)CCN(C)C3	10	1	16	6	10	6	/
Cc1ccc(NC(=S)NC(=O)/C=C/c2ccco2)c(O)c1	85*	-6	15	2	-33	-4	+
COC(=O)c1ccc(NC(=O)CSc2nnc(-c3cccnc3)o2)cc1	/	/	/	5	/	/	/
CC1CCN(Cc2nnnn2CCCC(=O)NCCN2CCOCC2)CC1	/	/	-18	-1	/	/	/
Cc1ccc(Oc2ccc(C(F)(F)F)cc2[N+](=O)[O-])c([N+](=O)[O-])n1	52*	-9	-1	-2	0	1	i
CC(=O)Nc1ccc(N=Cc2c(O)c(C(=O)Nc3ccccc3)cc3ccccc23)cc1	69*	3	8	4	-70	-52	i
SMILES	Hck-Nef inh	RBBP9 inhibitor	PfM18AAP inh	RanGTP-Imp inh	Runt-SMMHC FRET	Runt-CBFb FRET	Hck Nef conf
COc1ccc2cc(N=Cc3nc(-c4ccc(C)cc4)oc3O)cnc2c1	59*	-6	-3	7	-158	-14	i
COc1cc(NS(=O)(=O)c2ccc(NC(=S)NC(=O)/C=C/c3ccco3)cc2)ncn1	91*	-6	8	0	8	15	+
Cc1ccc(C(=O)COC(=O)CNC(=O)CNC(=O)c2ccc(C)cc2)cc1	4	-8	1	2	6	-3	/
O=C1/C(=C/C=C/c2ccco2)SC(=S)N1NS(=O)(=O)c1ccccc1	102*	6	26	/	6	33	+
O=C(COc1ccc(S(=O)(=O)N2CCOCC2)cc1)NCCc1ccccc1	/	/	/	-2	/	/	/
Cc1cccc(N2CCN(C(=O)Cn3nc(C)n4cccc4c3=O)CC2C)c1 (stereo unspecified)	/	/	1	-3	/	/	/
Cc1cccc(N2C(=O)C3C4C=CC(CC4)C3C2=O)c1 (stereo unspecified)	/	/	0	-4	/	/	/
CCS/C(N)=N/N=C/c1cc(C)ccc1O	51*	-8	31*	4	1	0	i
CCCSc1nc2c(cnn2-c2ccccc2)c(=O)n1N	76*	2	1	-6	0	3	+
COc1ccccc1NC(=O)CSc1nnc(-c2ccc(NC(C)=O)cc2)n1C	1	-5	-10	5	-4	-3	/
CC(C)N1CC(O)=C(c2nc3ccccc3[nH]2)C1=N	56*	0	4	0	-3	0	+
N#Cc1ccc(CSc2nnc(NC(=O)c3ccc4ncsc4c3)s2)cc1	68*	8	9	2	-49	-6	i
COc1ccc(C2=NN(C(=O)CCCC(=O)O)C(c3cn(-c4ccccc4)nc3-c3ccccc3)C2)cc1 (stereo unspecified)	109*	-13	3	7	-3	3	+
COc1ccc(CN2CCN(c3ccccc3OC)CC2)cc1OC	/	/	0	0	/	/	/
